Active and inactive are the calls of the source. The calls are words filed in the database; no cut-off is given here.

For one test, the target named is T1, Caspase-9 (Homo sapiens, UniProt P55211).
T1 sequence (P55211 whole entry): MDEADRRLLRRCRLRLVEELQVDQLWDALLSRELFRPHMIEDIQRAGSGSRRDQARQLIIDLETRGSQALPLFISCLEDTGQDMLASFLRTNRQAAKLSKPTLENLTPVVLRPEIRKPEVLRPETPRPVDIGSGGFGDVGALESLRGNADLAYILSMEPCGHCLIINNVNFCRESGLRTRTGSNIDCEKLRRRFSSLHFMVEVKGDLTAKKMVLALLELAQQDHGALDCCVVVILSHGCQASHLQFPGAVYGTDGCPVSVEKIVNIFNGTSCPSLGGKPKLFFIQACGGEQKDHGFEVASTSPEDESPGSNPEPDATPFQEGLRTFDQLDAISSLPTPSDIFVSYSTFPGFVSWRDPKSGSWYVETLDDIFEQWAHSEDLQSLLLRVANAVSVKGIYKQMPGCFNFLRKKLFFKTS
Briefly: Inhibitory activity against Caspase-9. The settings on record: read-out: Ki app.

Test [1] has as its system C20/A4. Briefly: In vitro inhibition of Chondrocyte cell line C20/A4 apoptosis at 25 uM of compound. In kind it is functional, Homo sapiens. In outline:
(§1)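 Immortalized human chondrocyte line C20/A4 seeded at 20 000 cells/well overnight, then exposed 24 h to 4 μg/mL camptothecin with or without compound. Floating and adherent cells combined and lysed 30 min at 4 °C, then clarified at 14000g. Mono- and oligonucleosome DNA fragments measured by cell death ELISA; result expressed as % inhibition of apoptosis.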

For a further test, the target named is T2, Caspase-7 (Homo sapiens, UniProt P55210).
T2 sequence (P55210 whole entry): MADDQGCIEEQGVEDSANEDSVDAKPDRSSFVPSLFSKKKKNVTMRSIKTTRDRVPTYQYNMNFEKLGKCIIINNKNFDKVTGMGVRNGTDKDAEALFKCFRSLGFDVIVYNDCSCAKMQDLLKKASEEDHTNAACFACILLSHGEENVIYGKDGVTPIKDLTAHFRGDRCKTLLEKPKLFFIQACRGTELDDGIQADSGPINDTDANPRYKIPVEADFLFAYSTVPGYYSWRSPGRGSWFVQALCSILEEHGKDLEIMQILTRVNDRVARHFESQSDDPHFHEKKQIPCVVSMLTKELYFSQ
Briefly: Inhibitory activity against Caspase-7. To be noted: read-out: Ki app. In outline:
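Recombinant full-length human caspase 3 or 7, ~10 units/assay (1 unit = 1 pmol AMC/min). Substrate 10 μM Ac-DEVD-AMC. AMC fluorescence at 360/460 nm, 30 °C, with 5% final DMSO. Single-dose screen (typically 5–50 μM), then IC50 curves; repeated IC50s had CVs typically <30%.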

A further test deals with Jurkat (Homo sapiens). Briefly: In vitro inhibition of Jurkat cell apoptosis at 50 uM of compound.
In test [2] the test system is C20/A4. The test is described as follows: In vitro inhibition of Chondrocyte cell line C20/A4 apoptosis at 10 uM of compound. In kind it is functional, Homo sapiens. In outline:
as §1

For test [3], the system named is C20/A4. Briefly: In vitro inhibition of Chondrocyte cell line C20/A4 apoptosis at 10 uM of compound; Not active. In kind it is functional, cell-based. To be noted: Homo sapiens. The gist of the method:
as §1

Test [4] concerns C20/A4. The test is described as follows: In vitro inhibition of Chondrocyte cell line C20/A4 apoptosis at 25 uM of compound; Not active. In kind it is functional, cell-based. To be noted: Homo sapiens. In outline: as §1

A word on the Inhibition: it is how much of the control response was suppressed. Low values mean little suppression, high ones strong suppression. `O=C1Nc2ccc(S(=O)(=O)N3CCC[C@H]3COc3ccccc3)cc2C1=O`: the Ki worked out at 1.2 µM on Caspase-9 and 0.047 µM on Caspase-7. Further, the Inhibition in the test with C20/A4 [1] turned out to be 83%; with Jurkat (Homo sapiens), 82%.
On to `O=C1Nc2ccc(S(=O)(=O)N3CCC[C@H]3CNc3ccccc3)cc2C1=O`, for which the Ki on Caspase-9 is 0.85 µM; at Caspase-7 it was 0.047 µM. The Inhibition in the test on C20/A4 [1] worked out at 96%; in the test on Jurkat (Homo sapiens) it was 61%.
In the case of `O=C1C(=O)N(Cc2ccccc2)c2ccc(S(=O)(=O)N3CCC[C@H]3COc3ccccc3)cc21`, the values for the Ki on Caspase-9 and at Caspase-7 were 0.12 µM and 0.006 µM, respectively. The values for the Inhibition in the test with C20/A4 [2], in the test with C20/A4 [1] and with Jurkat (Homo sapiens) were 48%, 84% and 47%, respectively.
Consider `COC[C@@H]1CCCN1S(=O)(=O)c1ccc2c(c1)C(=O)C(=O)N2`, for which the Ki was 1.1 µM on Caspase-9 and 0.17 µM on Caspase-7. For the same compound, the Inhibition worked out at 44% with C20/A4 [2] and 54% in the test on Jurkat (Homo sapiens).
Turning to `CN(CC1CCCN1S(=O)(=O)c1ccc2c(c1)C(=O)C(=O)N2)c1ccccc1` (stereo unspecified), the Ki at Caspase-9 was > 50 µM; at Caspase-7, 10 µM. Further, the NA entry in the test with C20/A4 [3] and with C20/A4 [4] was “inactive” throughout.

For the origin of these results see ChEMBL document CHEMBL1134769, “Potent and selective nonpeptide inhibitors of caspases 3 and 7” (J Med Chem, 2001).
